NTR1 agonist – agonists of human neurotensin receptor NTR1 | NTR1-U2OS beta-arrestin-GFP spot imaging, agonist mode | activation, % at 20 µM | 330,000 tested, 0.17% active;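 active = activation at or above 40% of the spot to cytoplasm intensity ratio, with at least 20 cells analyzed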;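 note: 0% = DMSO without peptide and 100% = 100 nM NTR1 peptide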
NR1D1 modulator – Rev-erb alpha (human) modulation. P20393. Rev-erbα–FITC-DNA binding, fluorescence polarization, 90 min. activity, % at 10 µM. 370,000 tested, 0.79% active. AID 1259318;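 active = activity above about 14%, limit read from the data; passing the limit was not always enough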;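 note: 0% = DMSO wells with 35 nM protein and 100% = DMSO wells with 750 nM protein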
Target sequence (P20393 whole entry, looked up): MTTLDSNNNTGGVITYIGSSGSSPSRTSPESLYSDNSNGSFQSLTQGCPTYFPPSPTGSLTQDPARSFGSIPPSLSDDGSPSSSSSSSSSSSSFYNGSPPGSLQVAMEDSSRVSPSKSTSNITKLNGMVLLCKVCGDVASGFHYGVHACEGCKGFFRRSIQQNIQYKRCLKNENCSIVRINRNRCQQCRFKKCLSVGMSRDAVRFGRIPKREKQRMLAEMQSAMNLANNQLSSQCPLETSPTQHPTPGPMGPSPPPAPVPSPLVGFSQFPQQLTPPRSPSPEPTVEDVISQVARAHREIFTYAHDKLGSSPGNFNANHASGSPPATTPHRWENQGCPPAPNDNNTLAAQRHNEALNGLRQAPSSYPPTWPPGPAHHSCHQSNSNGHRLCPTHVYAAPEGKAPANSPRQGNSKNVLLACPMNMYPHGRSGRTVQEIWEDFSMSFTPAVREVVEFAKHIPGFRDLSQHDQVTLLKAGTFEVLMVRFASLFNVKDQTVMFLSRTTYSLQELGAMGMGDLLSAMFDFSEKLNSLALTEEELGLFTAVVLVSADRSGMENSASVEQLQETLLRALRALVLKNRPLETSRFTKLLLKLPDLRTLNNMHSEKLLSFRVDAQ
MC4R ag barr – activates human MC4R beta-arrestin recruitment. P32245. U2OS MC4R beta-arrestin complementation, luminescence; percent of melanotan II response, DMSO zero. activation, % at 8.9 µM. 360,000 tested, 0.98% active;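 active = activation above a per-plate cutoff, the mean activation of sample wells on that plate plus 3 SD, cut at about 8% in these data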
MC4R antag cAMP – blocks human MC4R cAMP signaling; MC4R-expressing cells, MTII-stimulated cAMP, LANCE TR-FRET; inhibition, % at 6.5 µM; 360,000 tested, 0.48% active; AID 540295;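 active = inhibition above its plate's cutoff, the mean of tested wells on that plate plus 3 SD, cut at about 29% in these data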;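 note: 0% = Melanotan II alone and 100% = Melanotan II plus saturating MCL0020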
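Material: U2OS-MC4R stable cell line | Reagent: Melanotan II challenge after compound preincubation | Doses: One concentration, 6.5 µM nominal | Incubation: 30-min compound preincubation, 1-h Melanotan II challenge, 1-h detection, room temperature | Signal: TR-FRET cAMP assay | Replicates: One well per compound, no replicates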
PG9 Ab binder – PG9 antibody binding by small molecule; 360,000 tested, 0.43% active; TR-FRET gp120-PG9 antibody binding; inhibition, % at 6.7 µM; in the data active = inhibition above about 8.5%
NR1D1 mod conf – confirmation of modulators of human Rev-erb alpha DNA binding | shares compounds with NR1D1 modulator | Rev-erb alpha FITC-DNA binding, fluorescence polarization, 90 min | activation, % at 25 µM | 3,000 tested, 61% active | AID 1259319;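 active = activation at or above a set limit, or at least 3 SD above the negative control mean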;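 note: 0% = 35 nM protein with DMSO and 100% = 750 nM protein high control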
RORg counter – RORgamma DNA-binding activity, dose-response counter-screen; shares compounds with NR1D1 modulator; purified RORgamma protein-FITC-DNA binding, fluorescence polarization; IC50, µM; 910 tested, 8% active; AID 1259320;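 active = Compounds whose fitted half-maximal concentration for disrupting protein-DNA binding is below 10 micromolar; the record names Rev-erb in its text, so the target is in doubt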
* marks the source's active call; other numbers are inactive results. Rows were chosen to be rich in hits. Some 2.5% of all compounds tested hit in one or more screens of this group.

Results for Cc1ccc(C)c(NC(=O)CSc2nc3ccccc3nc2N2CCOCC2)c1 ?
NTR1 agonist: 7; NR1D1 modulator: 32*; MC4R ag barr: -1; MC4R antag cAMP: 8; PG9 Ab binder: -2; NR1D1 mod conf: 24*

What do the screens show for `COc1cc2oc(=O)cc(-c3ccc(-c4ccc(CO)cc4)cc3)c2c(OC)c1OC`?
NTR1 agonist: 4; NR1D1 modulator: 30*; MC4R ag barr: 0; MC4R antag cAMP: 6; PG9 Ab binder: 0; NR1D1 mod conf: 28*; RORg counter: >40

What do the screens show for `Cc1cc2c(s1)c1cnn(Cc3cc(F)ccc3F)c(=O)c1n2C`?
NR1D1 modulator: 15

What do the screens show for `Cc1cccc(N2C(=O)CC(Sc3nc(-c4ccccc4)c4cc(Cl)ccc4n3)C2=O)c1` (stereo not drawn)?
NTR1 agonist: 3; NR1D1 modulator: 20*; MC4R ag barr: 0; MC4R antag cAMP: 14; PG9 Ab binder: 3; NR1D1 mod conf: -14

How did CCCCCc1ccc(OCCCC[n+]2ccc(C)cc2)c(CCCCC)c1 do in these assays?
NTR1 agonist: 13; NR1D1 modulator: 21*; MC4R ag barr: 7; MC4R antag cAMP: 12; PG9 Ab binder: 0; NR1D1 mod conf: 25*

How did Cc1ccnc(NS(=O)(=O)c2ccc(NC(=O)c3cc(-c4ccc(Br)cc4)nc4ccccc34)cc2)n1 do in these assays?
NTR1 agonist: 5; NR1D1 modulator: 39*; MC4R ag barr: 4; MC4R antag cAMP: 18; PG9 Ab binder: -1; NR1D1 mod conf: 17*

What do the screens show for `CCn1ncc(Br)c1C(=O)Nc1cc(C(=O)OC)ccc1C(=O)OC`?
NTR1 agonist: 0; NR1D1 modulator: 45*; MC4R ag barr: -2; MC4R antag cAMP: 1; PG9 Ab binder: 1; NR1D1 mod conf: 24*

What do the screens show for `CCCCc1c(-c2ccccc2OC)ncn1Cc1ccccc1C`?
NR1D1 modulator: 6; PG9 Ab binder: 1

What do the screens show for `CCn1cc(C(=O)OCC(=O)Nc2cccc(Cl)c2Cl)c(=O)c2ccc(C)nc21`?
NTR1 agonist: 3; NR1D1 modulator: 43*; MC4R ag barr: 2; MC4R antag cAMP: 7; PG9 Ab binder: -1; NR1D1 mod conf: 19*

How did O=c1[nH]c(-c2ccc3c(c2)OCO3)nc2c1sc(=S)n2-c1ccccc1 do in these assays?
NTR1 agonist: 1; NR1D1 modulator: 76*; MC4R ag barr: 0; MC4R antag cAMP: 11; PG9 Ab binder: -2; NR1D1 mod conf: 18

How did O=C(CN1CCCC1)Nc1cccc(Cl)c1 do in these assays?
NTR1 agonist: 1; NR1D1 modulator: -4; MC4R ag barr: 0; MC4R antag cAMP: 7; PG9 Ab binder: 0

What do the screens show for `CC(=O)c1cc2c(cc1NC(=O)c1cccc(S(=O)(=O)N3CCN(C)CC3)c1)OCO2`?
NTR1 agonist: 0; NR1D1 modulator: 20*; MC4R ag barr: 0; MC4R antag cAMP: -2; PG9 Ab binder: 2; NR1D1 mod conf: 5

Results for Cc1ccc(C)c(OCc2nnc(NC(=O)c3ccc4c(c3)OCO4)s2)c1 ?
NTR1 agonist: 0; NR1D1 modulator: 30*; MC4R ag barr: 1; MC4R antag cAMP: 6; PG9 Ab binder: 1; NR1D1 mod conf: 10

How did COc1ccc(S[C@]2(C(=O)N3CCOCC3)CC(=O)N(C(=O)C3CC3)[C@@H]2c2ccc(OC)cc2)cc1 do in these assays?
NR1D1 modulator: -6

Results for COc1ccc(-c2cn[nH]c2-c2ccc(OCc3ccc(F)cc3)cc2O)cc1OC ?
NTR1 agonist: 15; NR1D1 modulator: -1; MC4R ag barr: 3; MC4R antag cAMP: 9; PG9 Ab binder: -1

Results for COc1cc(C=Cc2nnc3c4ccccc4cnn23)cc(OC)c1OC ?
NR1D1 modulator: 50*; MC4R ag barr: -2; MC4R antag cAMP: 4; PG9 Ab binder: -4; NR1D1 mod conf: 36*; RORg counter: >40

What do the screens show for `O=C(OC12CCCN(C1)/C(=C/c1cccc(Cl)c1)C2)C1CCCCC1` (stereo not drawn)?
NR1D1 modulator: 7

How did COc1ccc(N/C=C(\C=C\C#N)S(=O)(=O)c2ccccc2)cc1 do in these assays?
NTR1 agonist: 6; NR1D1 modulator: 22*; MC4R ag barr: 3; MC4R antag cAMP: 5; PG9 Ab binder: 1; NR1D1 mod conf: 3

What do the screens show for `COc1ccc(C(=O)CSc2nnc3ccc(-c4ccccn4)nn23)cc1`?
NTR1 agonist: 4; NR1D1 modulator: 52*; MC4R ag barr: -2; MC4R antag cAMP: -3; PG9 Ab binder: 0; NR1D1 mod conf: 19*

How did COc1nc(-c2ccc(Cl)cc2)ccc1-c1noc(-c2ccco2)n1 do in these assays?
NTR1 agonist: 0; NR1D1 modulator: 31*; MC4R ag barr: -1; MC4R antag cAMP: 9; PG9 Ab binder: 0; NR1D1 mod conf: 1

How did Cc1cccc2nc(Cn3c(=O)n(CCC(=O)NCc4ccco4)c(=O)c4sccc43)cc(=O)n12 do in these assays?
NTR1 agonist: 0; NR1D1 modulator: 4; MC4R ag barr: 0; MC4R antag cAMP: 5; PG9 Ab binder: 0

How did CCOC(=O)N1C/C(=C\c2ccccc2)C(=O)/C(=C/c2ccccc2)C1 do in these assays?
NR1D1 modulator: 5; MC4R ag barr: -3; MC4R antag cAMP: 2; PG9 Ab binder: -1

What do the screens show for `COC(=O)[C@]12C[C@H](CC(=O)N3CCCCC3)C(=O)N(Cc3ccco3)C1=C[C@H](C1CCCC1)O[C@@H]2C`?
NR1D1 modulator: -3

Results for COc1ccc(/C=N/NC(=O)Nc2cccc3nsnc23)c(OC)c1 ?
NTR1 agonist: 4; NR1D1 modulator: 68*; MC4R ag barr: 0; MC4R antag cAMP: 3; PG9 Ab binder: -1; NR1D1 mod conf: 24*

Results for O=C(Nc1ccccc1F)c1cccc(C(=O)Nc2ccccc2F)c1 ?
NTR1 agonist: -2; NR1D1 modulator: 41*; MC4R ag barr: -1; MC4R antag cAMP: 7; PG9 Ab binder: -3; NR1D1 mod conf: -3

What do the screens show for `CN1CC=C(c2ccccc2)N(c2ccc(Br)cc2)C1=O`?
NR1D1 modulator: -2

What do the screens show for `CC(NC(=O)c1ccc(N(C)C)cc1)C1CC2CCC1C2` (stereo not drawn)?
NR1D1 modulator: 31*; MC4R ag barr: 0; MC4R antag cAMP: 5; PG9 Ab binder: -1; NR1D1 mod conf: 18*

Results for CCOC(=O)c1cccc(NC(=O)CN(C)S(=O)(=O)c2ccco2)c1 ?
NR1D1 modulator: -1

Results for CCOc1ccc(/C=C2\NCCc3cc(OCC)c(OCC)cc32)cc1OCC ?
NR1D1 modulator: -9

Compound activity (PubChem)
